Measured values from different studies.
Compare with care: the assays were run in different laboratories.
Target: Ephrin type-A receptor 1 (EPHA1, Homo sapiens, UniProt P21709)
One construct used (P21709 26-976): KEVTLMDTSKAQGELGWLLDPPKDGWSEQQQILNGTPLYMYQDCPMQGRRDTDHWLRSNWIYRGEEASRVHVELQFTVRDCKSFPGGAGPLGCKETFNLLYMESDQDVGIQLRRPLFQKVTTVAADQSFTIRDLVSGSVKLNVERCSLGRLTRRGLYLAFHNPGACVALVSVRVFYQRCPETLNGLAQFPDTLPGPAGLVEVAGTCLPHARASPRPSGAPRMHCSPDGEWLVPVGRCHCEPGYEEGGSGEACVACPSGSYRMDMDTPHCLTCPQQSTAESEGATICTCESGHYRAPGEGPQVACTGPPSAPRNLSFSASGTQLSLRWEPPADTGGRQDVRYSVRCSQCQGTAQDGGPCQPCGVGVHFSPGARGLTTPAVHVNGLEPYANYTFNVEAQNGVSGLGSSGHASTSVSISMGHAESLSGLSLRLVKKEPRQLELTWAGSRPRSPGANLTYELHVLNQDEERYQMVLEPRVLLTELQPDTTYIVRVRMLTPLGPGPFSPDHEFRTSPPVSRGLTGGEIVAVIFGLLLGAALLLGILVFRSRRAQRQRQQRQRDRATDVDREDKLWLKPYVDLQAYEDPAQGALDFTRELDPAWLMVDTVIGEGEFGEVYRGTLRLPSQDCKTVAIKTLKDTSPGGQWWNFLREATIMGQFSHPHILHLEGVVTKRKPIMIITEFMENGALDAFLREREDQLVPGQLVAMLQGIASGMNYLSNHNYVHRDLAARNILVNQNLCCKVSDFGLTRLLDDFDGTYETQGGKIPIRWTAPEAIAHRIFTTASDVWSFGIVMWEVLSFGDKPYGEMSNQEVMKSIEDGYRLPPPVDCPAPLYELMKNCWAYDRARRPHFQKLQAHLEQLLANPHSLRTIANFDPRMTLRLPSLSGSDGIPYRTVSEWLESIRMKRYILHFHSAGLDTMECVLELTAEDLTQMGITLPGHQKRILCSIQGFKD

SMILES | assay | setting | quantity | result
Oc1cccc(-c2nc(N3CCOCC3)c3oc4ncccc4c3n2)c1 | cell-free assay | 0.5 µM | remaining signal | 87.8%
C[C@@H]1CN(c2cc(-c3nn(C)c4ccc(OC5(C)CC5)cc34)ncn2)C[C@H](C)O1 | cell-free assay, competition with immobilised ligand | 1 µM | remaining binding | 100%
CCN(CC)CCNC(=O)c1c(C)[nH]c(/C=C2\C(=O)Nc3ccc(F)cc32)c1C | enzyme activity, inhibitor | 10 µM | inhibition | 62%
F[C@@H]1CCN(c2nccc(-c3cnn4ncccc34)n2)C1 | binding | 1 µM | remaining binding | 79%
CNC(=O)Nc1ccc2c(c1)[C@@]1(CC2)OC(=O)N(CC(=O)N(Cc2ccc(F)cc2)[C@@H](C)C(F)(F)F)C1=O | cell-free assay, competition with immobilised ligand | 1 µM | remaining binding | 100%
O=C(Nc1cnn(-c2csc(C(=O)NC3COC3)c2)c1)Nc1ccccc1Cl | enzyme activity, inhibitor | 5 µM | remaining activity | 99.1%
CCS(=O)(=O)c1cc2cc(C[C@](O)(CC(C)(C)c3ccc(F)cc3C(N)=O)C(F)(F)F)[nH]c2cn1 | cell-free assay, competition with immobilised ligand | 1 µM | remaining binding | 100%
COc1cc(Nc2c(C#N)cnc3cc(OCCCN4CCN(C)CC4)c(OC)cc23)c(Cl)cc1Cl | cell-free assay | 0.5 µM | remaining signal | 97.7%
CCCS(=O)(=O)Nc1ccc(F)c(C(=O)c2c[nH]c3ncc(-c4ccc(Cl)cc4)cc23)c1F | enzyme activity, inhibitor | 1 µM | inhibition | < 10%
O=C(N[C@H]1CCCCC/C=C\C2C[C@@]2(C(=O)O)NC(=O)[C@@H]2C[C@@H](Oc3ccncc3)CN2C1=O)OC1CCCC1 (some centres unmarked) | cell-free assay, competition with immobilised ligand | 1 µM | remaining binding | 90%
O=C1NC(=O)c2cc(Nc3ccc(F)cc3)c(Nc3ccc(F)cc3)cc21 | cell-free assay | 0.5 µM | remaining signal | 97.4%
Cc1ccc(Nc2nccc(N(C)c3ccc4c(C)n(C)nc4c3)n2)cc1S(N)(=O)=O | enzyme activity, inhibitor | 0.3 µM | inhibition | 23%
CCCOc1ccc(OC)c(F)c1C(=O)c1ccc(C(=O)N[C@@H]2CNC[C@H]2NC(=O)c2ccc3[nH]ncc3c2)cc1 | enzyme activity, inhibitor | 10 µM | remaining activity | 85%
COc1cc2ncnc(Nc3ccc(Oc4ccccc4)c(C)c3C)c2cc1OC | enzyme activity, inhibitor | 1 µM | inhibition | 8%
COc1cc(-c2cc(-c3ccc(N4CCNCC4)cc3)cnc2C)cc(OC)c1OC | enzyme activity, inhibitor | 0.1 µM | inhibition | 3%
CNC(=O)c1cc(Oc2ccc(NC(=O)Nc3ccc(Cl)c(C(F)(F)F)c3)cc2)ccn1 | enzyme activity, inhibitor | 0.3 µM | inhibition | 23%
CNC(=O)c1cc2c(Oc3ccc(NC(=O)C4(C(=O)Nc5ccc(F)cc5)CC4)cc3)ccnc2cc1OC | enzyme activity, inhibitor, radiometric | 1 µM | inhibition | 90%
Nc1c(C(=O)NCc2ccc(C(=O)NCCCC3CCCCC3)cc2)cnn1-c1ccccc1 | cell-free assay, competition with immobilised ligand | 0.1 µM | remaining binding | 100%
COc1cccc2c(NCc3ccccc3)nc(-n3c(N)nc4ccccc43)nc12 | target engagement in cells, inhibitor, chemoproteomics | 20 mM | inhibition | -22.2%
COc1cc(Cl)c(C(=O)N[C@@H](CN[C@H]2CC[C@@H](N)CC2)Cc2ccc(C#N)cc2)cc1-c1ccc(CN[C@H](C)c2ccc(C)cc2)o1 | enzyme activity, inhibitor | 1 µM | remaining activity | 105%
O=C(O)[C@@H]1[C@@H](Cn2nnc3ccccc3c2=O)CC[C@H]1C(=O)c1ccc(OCCC2CCOCC2)cc1 | cell-free assay, competition with immobilised ligand | 1 µM | remaining binding | 100%
CC(C)(C)c1nc2c(s1)c1nc(N)ncc1c1ccc(NS(=O)(=O)c3c(F)cccc3F)c(F)c12 | enzyme activity, inhibitor, radiometric | 1 µM | remaining activity | 94%
CS(=O)(=O)N1CCCC(NC(=O)[C@H](CCC2CCCCC2)NC(=O)c2ccc(CNc3ncnc4c3nnn4-c3ccccc3)cc2)C1 (some centres unmarked) | cell-free assay, competition with immobilised ligand | 0.1 µM | remaining binding | 95%
CC/C(=N\NC(=O)NCc1cccc(O)c1)c1ccc(O)c(C)c1O | enzyme activity, inhibitor | 0.1 µM | inhibition | -1.2%
Cc1cnc(NC2CCOCC2)nc1-n1cnc(C(=O)NC(CN)c2cc(F)cc(Cl)c2)c1 (centres unmarked) | enzyme activity, inhibitor, radiometric | 1 µM | remaining activity | 99%
CN1CCN(c2cnc3c(C4CCN(C(=O)c5ccc(OC(F)(F)F)cc5N)CC4)ncnc3c2)CC1 | cell-free assay, competition with immobilised ligand | 1 µM | remaining binding | 95%
